According to the RNAGym collection of RNA variant scans (doi:10.1126/science.aae0568):
Variants at the floor of the assay were thinned out.

B1: tRNA (parent)
chain: GUUCCGUUGGCGUAAUGGUAACGCGUCUCCCUCCUAAGGAGAAGACUGCGGGUUCGAGUCCCGUACGGAACG

Variants of: B1
Assay: yeast fitness relative to wild type (ratio to wild type); higher = fitter; tRNA-Arg(CCU), competitive growth, 37 C, YPD
Procedure, shortened: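 The tRNA-Arg(CCU) gene variants were made by chemical synthesis with a 3% per-site mutation rate at 69 sites and inserted at the native genomic locus of Saccharomyces cerevisiae. After pooling, the strains were competed in YPD at 37°C for 24 hours in six parallel replicates. Gene amplicons from the start population and each end population were read by 100-nucleotide paired-end sequencing, and Darwinian fitness relative to wild type was taken from genotype frequency changes. Genotypes needed ≥ 100 starting reads, and estimates < 0.5 were set to 0.5.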

Row | Variant | yeast fitness
1 | GUUCCGUUGGCGUAAUGGUAACGCGUCUCCUUCCUAAGGUGAAGACUGCGGGUUCGAGCCCCGUACGGAACG [C31U A40U U59C] | 0.648
2 | GUUCCGUUGGCGUAAUGGUAACGCGUCUCCUUCCUAAGGAGAAGACUGCGGGUUCGAGUCCCGUACGGUCCG [C31U A69U A70C] | 0.778
3 | GUUCCGUUGGCGUAAUGGUAACGCGUCUCCGUCCUAAGGAGAAGACUGCGGGUUCGAAUCACGUACGGAACG [C31G G58A C61A] | 0.708
4 | GUUCCGUUGGCGUAAUGGUAACGCGUCUCCUUCCUAAGGAGAAGAAUGCGGGUUCGCGUCCCGUUCGGAACG [C31U C46A A57C A65U] | ≤ 0.5
5 | GUUCCGUUGGCGUAAUGGUAACGCGUCUCCGUCCUAAGGAGAAGUCUGGGGGUUCGAGUCCCGUACGGAUCG [C31G A45U C49G A70U] | ≤ 0.5
6 | GUUCCGUUGGCGUAAUGGUAACGCGUCUCCGUCGUAAGGAGCAGACUGCGGGUUCGAGUCCCGUAGGGAACG [C31G C34G A42C C66G] | ≤ 0.5
7 | GUUCCGUUGGCGUAAUGGUAACGCGUCUCCGUCCUAAGGAGAAGGCUGCGGGUUCGAGUCCCGUACGGAACG [C31G A45G] | 0.809
8 | GUUCCGUUGGCGUAAUGGUAACGCGUCUCCGUCGUAAGGUGAAGACUGCGGGUUCGAGUCCCGUACGGAACG [C31G C34G A40U] | ≤ 0.5
9 | GUUCCGUUGGCGUAAUGGUAACGCGUCUCCGUCCUAAGGAGAAGACUGGGGGUUCGAGUCCUGUACCAAACG [C31G C49G C62U G67C G68A] | 0.539
10 | GUUCCGUUGGCGUAAUGGUAACGCGUCUCCUUCCUAAGGAGAAGAUUGCGAGUUCGAGUCCCGUACGGAACG [C31U C46U G51A] | 0.968
11 | GUUCCGUUGGCGUAAUGGUAACGCGUCUCCUUCCUAAGGUGAAGACUGCGGGUCCGAGUCCCGUACGGAACG [C31U A40U U54C] | 0.541
12 | GUUCCGUUGGCGUAAUGGUAACGCGUCUCCGUCCUAAGGAGAAGACUGCGGGUUCGUGUCCCGUACGGCACG [C31G A57U A69C] | ≤ 0.5
13 | GUUCCGUUGGCGUAAUGGUAACGCGUCUCCUUCCUAAGGAGGAGACUGCGGGUUCGAGUCCCGUACGGAACG [C31U A42G] | 0.73
14 | GUUCCGUUGGCGUAAUGGUAACGCGUCUCCGUCCUAAGGAGAAGACGGGGGGUUCGAGUCCCGUACGGAACG [C31G U47G C49G] | 0.647
15 | GUUCCGUUGGCGUAAUGGUAACGCGUCUCCGUCCUAAGGAAAAGACUGCGGGCUCGAGUCCCGUACGGAACG [C31G G41A U53C] | 0.52
16 | GUUCCGUUGGCGUAAUGGUAACGCGUCUCCGUCCUAAGGAGAAGUCAGCGGGUUCGAGUCCCGUACAGAACG [C31G A45U U47A G67A] | ≤ 0.5
17 | GUUCCGUUGGCGUAAUGGUAACGCGUCUCCGUCCUAAGGAGAAGACUGCGGGUUCGAGUCGCGUACGGAACG [C31G C61G] | 0.623
18 | GUUCCGUUGGCGUAAUGGUAACGCGUCUCCUUCCUAAGGAUAAGACUGCGGGUUCGAGUCCCGUACGGAACG [C31U G41U] | 1.03
19 | GUUCCGUUGGCGUAAUGGUAACGCGUCUCCGUCCUAAGGAGAAGAGUGCAGGUUCGAGUCCCGUACGGAACG [C31G C46G G50A] | 0.552

Row | Variant | yeast fitness
20 | GUUCCGUUGGCGUAAUGGUAACGCGUCUCCUUCCUAAGGAGAAGACUGCGGGUUCGAGUACCGUACAGAACG [C31U C60A G67A] | ≤ 0.5
21 | GUUCCGUUGGCGUAAUGGUAACGCGUCUCCUUCCUAAGGAGAAGACUGCGGGUUCGAGUCCCGUACGGCUCG [C31U A69C A70U] | 0.747
22 | GUUCCGUUGGCGUAAUGGUAACGCGUCUCCGUCCUAAGGAGAAGGCUGCGGGUUCUAGUCCCGUACGGAACG [C31G A45G G56U] | 0.561
23 | GUUCCGUUGGCGUAAUGGUAACGCGUCUCCUUCCUAAGGAGAAAACUGCGGGUUCGAGUCCCGUACGGAACG [C31U G44A] | 1.02
24 | GUUCCGUUGGCGUAAUGGUAACGCGUCUCCUUCCUAAGCAGAAGACUGCGGGUUCGAGUCCCGUACGGAACG [C31U G39C] | 0.901
25 | GUUCCGUUGGCGUAAUGGUAACGCGUCUCCUUCCUAAGGAGAAGACUGCGGGUUCGAGUCAUGUUCGGAACG [C31U C61A C62U A65U] | ≤ 0.5
26 | GUUCCGUUGGCGUAAUGGUAACGCGUCUCCUUCAUAAGGAGAAGACUGCGGGUUCGAGUCCCGUACGGAACG [C31U C34A] | 0.863
27 | GUUCCGUUGGCGUAAUGGUAACGCGUCUCCUUCCUAAGGAGAAGAGUGCAGGUUCGAGUCUCGUACGGAACG [C31U C46G G50A C61U] | 0.649
28 | GUUCCGUUGGCGUAAUGGUAACGCGUCUCCUUCCUAAGGAGAAGACUGCGGGUUCGAGUCGCGUAGGGAACG [C31U C61G C66G] | ≤ 0.5
29 | GUUCCGUUGGCGUAAUGGUAACGCGUCUCCUUCCUAAGGAGACGACUGCGGGUCCGAGUCCCGUACGGAACG [C31U A43C U54C] | 0.596
30 | GUUCCGUUGGCGUAAUGGUAACGCGUCUCCUUCCUACGGAGAAGACUGCGGGUUUGAGUCCCGUUCGGAGCG [C31U A37C C55U A65U A70G] | ≤ 0.5
31 | GUUCCGUUGGCGUAAUGGUAACGCGUCUCCUUCCUAAGGAGAAGACUGCGGGUUUGAGUCCCGUACGGAUCG [C31U C55U A70U] | 0.567
32 | GUUCCGUUGGCGUAAUGGUAACGCGUCUCCGUCCUAAGGAGAAGUCUGCGGGUUCGAUUCCUGUACGGAACG [C31G A45U G58U C62U] | ≤ 0.5
33 | GUUCCGUUGGCGUAAUGGUAACGCGUCUCCGUCCUAAGGAGAAGACUGCGGGUUCGCGUCCGGUACGGAACG [C31G A57C C62G] | 0.703
34 | GUUCCGUUGGCGUAAUGGUAACGCGUCUCCUUCCUAAGGAGGAGACUGCGGGUUUGAGUCCCGUACGGAACG [C31U A42G C55U] | 0.511
35 | GUUCCGUUGGCGUAAUGGUAACGCGUCUCCGUCCCAAGGAGAAGAUUGCGGGUUCGAGUCCCGUACGGAACG [C31G U35C C46U] | 0.582
36 | GUUCCGUUGGCGUAAUGGUAACGCGUCUCCGACCUAAGGCGAAGACUGCGGGUUCGAGUCCCGUACGGAACG [C31G U32A A40C] | ≤ 0.5
37 | GUUCCGUUGGCGUAAUGGUAACGCGUCUCCGUCCAAAGGAGAAGACUGCGGGUUCAAGUCCCAUACGGAACG [C31G U35A G56A G63A] | ≤ 0.5
